These results are taken from ChEMBL document CHEMBL1140686, “Indanylacetic acids as PPAR-delta activator insulin sensitizers” (Bioorg Med Chem Lett, 2007).

For orientation: EC50 means the concentration that produces a half-maximal response.

For assay [1], the target named is T1, Peroxisome proliferator-activated receptor alpha (Homo sapiens, UniProt Q07869).
T1 sequence (Q07869 whole entry): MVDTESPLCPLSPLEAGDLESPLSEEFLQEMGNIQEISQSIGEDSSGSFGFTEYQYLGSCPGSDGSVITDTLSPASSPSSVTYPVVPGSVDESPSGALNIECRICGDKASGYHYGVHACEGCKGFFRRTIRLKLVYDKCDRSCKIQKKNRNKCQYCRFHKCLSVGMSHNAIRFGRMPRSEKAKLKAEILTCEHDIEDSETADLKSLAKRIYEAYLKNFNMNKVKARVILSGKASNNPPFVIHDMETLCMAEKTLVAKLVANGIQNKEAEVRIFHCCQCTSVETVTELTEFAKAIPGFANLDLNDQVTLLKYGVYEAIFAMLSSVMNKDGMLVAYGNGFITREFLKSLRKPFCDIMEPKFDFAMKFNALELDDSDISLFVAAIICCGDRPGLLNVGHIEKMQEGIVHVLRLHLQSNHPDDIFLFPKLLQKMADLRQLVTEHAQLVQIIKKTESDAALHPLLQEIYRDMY
The assay can be described thus: (§1) Agonist activity at PPARalpha by FRET assay. In kind it is functional. The procedure, abridged: (§2)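 FRET coactivator-recruitment assay run with the PPAR-δ ligand binding domain (GST-tagged human PPAR-δ LBD) and separately with the PPAR-α ligand binding domain. Compounds were incubated with europium-labelled anti-GST antibody, biotinylated TRAP220 coactivator protein and streptavidin-labelled APC. Read in a fluorimeter at excitation 340 nm and emission 615 and 665 nm.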

For assay [2], the system named is Mus musculus. The assay can be described thus: Reduction in blood glucose level in db/db mouse at 3 mg/kg, po. The arrangement: dose 3 mg/kg. In kind it is functional, organism-based.
The test system of another assay is 3T3-L1. The assay can be described thus: Induction of insulin receptor in mouse 3T3L1 cells assessed as insulin sensitizing activity. It is filed as functional, cell-based. Conditions: for EC50: Mus musculus, 3T3-L1. Summed up:
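3T3-L1 preadipocytes grown about 1 week to 2 days post-confluence, then exposed 2 days to compound plus 0.5 µM IGF-1 in DMEM/10% FBS/2 mM glutamine/pen-strep, then 4 days in plain medium. Cells bound 0.1 nM [125I]insulin ± 100 nM unlabeled insulin for 1 h at room temperature, were washed and lysed in 1 N NaOH, then gamma-counted. EC50 taken where a plateau was reached; percent maximal stimulation recorded.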

The test system of assay [3] is Mus musculus. The assay can be described thus: Increase in serum HDL level in hApoA1 mouse model at 30 mg/kg, po. It is filed as functional.
For assay [4], the system named is Mus musculus. Briefly: Decrease in serum triglyceride level in hApoA1 mouse model at 30 mg/kg, po. It is filed as functional. The arrangement: scale not given: the % may be the effect or the level left.
For assay [5], the system named is Mus musculus. Briefly: Reduction in blood glucose level in db/db mouse at 10 mg/kg, po. In kind it is functional, organism-based. The arrangement: dose 10 mg/kg.
In assay [6] the test system is Mus musculus. The assay can be described thus: Decrease in serum triglyceride level in hApoA1 mouse model at 10 mg/kg, po. In kind it is functional. Set-up: scale not given: the % may be the effect or the level left.
Assay [7] has as its system Mus musculus. Briefly: Increase in serum HDL level in hApoA1 mouse model at 10 mg/kg, po. It is filed as functional.
For assay [8], the target named is T2, Peroxisome proliferator-activated receptor alpha (Homo sapiens) (UniProt Q07869).
T2 sequence (whole entry): T1 sequence (Q07869 whole entry)
The description is as §1. In kind it is functional. The procedure, abridged: as §2

Assay [9] has as its target Peroxisome proliferator-activated receptor delta (Homo sapiens) (UniProt Q03181). Briefly: Agonist activity at GST-tagged human PPARdelta by FRET assay.

Activity calls are given as the source filed them. The calls are words filed in the database; no cut-off is given here.

Sequence of Peroxisome proliferator-activated receptor delta (Homo sapiens) (Q03181 whole entry, looked up): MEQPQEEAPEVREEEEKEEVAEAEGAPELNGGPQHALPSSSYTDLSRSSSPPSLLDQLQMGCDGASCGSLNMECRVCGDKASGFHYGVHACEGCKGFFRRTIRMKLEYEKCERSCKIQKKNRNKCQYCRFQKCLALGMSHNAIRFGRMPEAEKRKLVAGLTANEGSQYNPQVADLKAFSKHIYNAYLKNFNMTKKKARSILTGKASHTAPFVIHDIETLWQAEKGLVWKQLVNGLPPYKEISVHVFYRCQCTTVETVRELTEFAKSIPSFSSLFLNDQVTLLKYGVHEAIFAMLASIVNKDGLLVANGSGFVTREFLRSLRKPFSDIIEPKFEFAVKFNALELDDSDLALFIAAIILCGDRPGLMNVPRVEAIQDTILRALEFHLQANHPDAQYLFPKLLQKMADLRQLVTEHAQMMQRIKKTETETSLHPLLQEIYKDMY

In the case of `Cc1oc(-c2ccc(-c3ccccc3)cc2)nc1CCOc1ccc2c(c1)CC[C@H]2CC(=O)O`, the concentration giving a half-maximal response (EC50) turned out to be 2.72 µM in [1] and 0.045 µM in the assay with 3T3-L1. In addition, the outcome with Mus musculus [2] was Active. For the same compound, the values for the Activity with Mus musculus [3] and in the assay on Mus musculus [4] were 29% and 38%, respectively.

Regarding `CN(CCOc1ccc(CC2SC(=O)NC2=O)cc1)c1ccccn1` (configuration not stated), the result in the assay on Mus musculus [5] was Active.

Turning to `Cc1cc(SCc2sc(-c3ccc(C(F)(F)F)cc3)nc2C)ccc1OCC(=O)O` [GW501516], the Activity amounted to 33% in the assay on Mus musculus [6] and 30% with Mus musculus [7].

`Cc1oc(-c2ccccc2)nc1CCOc1ccc2c(c1)C(C)(C)CC2CC(=O)O` (configuration not stated): the EC50 turned out to be 10 µM in [1] and 0.253 µM in the assay with 3T3-L1. The Activity in assay [8] is 7.5%; in the assay with 3T3-L1 it was 66%; in [9] it was 38%.

In assay [1], `Cc1oc(-c2ccccc2)nc1CCOc1ccc2c(c1)OCC2CC(=O)O` (configuration not stated) came in with a concentration giving a half-maximal response (EC50) of 10 µM. The compound further had an Activity in assay [8] of 15%.

Compound `Cc1oc(-c2ccccc2)nc1CCOc1ccc2c(c1)CCC[C@H]2CC(=O)O` gave an EC50 in [1] of 2.19 µM. The Activity was 58% in assay [8] and 50% in assay [9].

On to `Cc1oc(-c2ccccc2)nc1CCOc1ccc2c(c1)CC(C)C2CC(=O)O` (configuration not stated), for which the half-maximal effective concentration (EC50) was found to be 7.47 µM in assay [1] and 5.44 µM in the assay on 3T3-L1. Further, the Activity in assay [8] was determined as 11%; in the assay with 3T3-L1, 58%.
